# Compound activity deposited in PubChem BioAssay by several laboratories.
# Shown are actives, neighbours in structure and some others; about 4.5% of the full set was active somewhere.
# MrgX1 PAM: allosterically activates human MrgX1 receptor signaling; Q96LB2; MrgX1-HEK293, Fluo-4 calcium flux, FDSS; active compounds read high; B-score at 10 µM; hit rate 0.63% among 310,000; AID 588675;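 active means plate-corrected calcium response at least 3 library SD above typical, normal starting fluorescence, not activating the receptor alone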;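 further: compound read alongside a low EC10 to EC30 dose of BAM8-22 agonist; peak minus trough fluorescence over baseline measured at the second addition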
# Target sequence (Q96LB2 whole entry, looked up): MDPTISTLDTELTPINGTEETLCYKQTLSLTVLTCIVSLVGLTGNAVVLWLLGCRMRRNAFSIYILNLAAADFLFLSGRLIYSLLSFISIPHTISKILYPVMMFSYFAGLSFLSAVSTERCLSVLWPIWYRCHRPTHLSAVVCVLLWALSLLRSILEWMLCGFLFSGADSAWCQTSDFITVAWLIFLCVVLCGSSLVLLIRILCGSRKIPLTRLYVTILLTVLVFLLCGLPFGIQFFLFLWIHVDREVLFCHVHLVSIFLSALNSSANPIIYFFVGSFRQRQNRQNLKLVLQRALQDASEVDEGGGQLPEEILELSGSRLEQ
# MrgX1 agonist: activates human MrgX1 receptor signaling; Q96LB2; MrgX1-HEK293 cells, Fluo-4 calcium fluorescence, agonist mode; active compounds read high; B-score at 10 µM; hit rate 0.44% among 310,000; AID 588627;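 active means calcium response B-score plate-corrected fluorescence ratio at least 3 library SD, with starting fluorescence B-score inside 5 SD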
#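 Material: MrgX1-expressing HEK293 cells / Dosing: compound as first of three additions / Incubation: overnight seeding, then 1 h dark dye loading / Signal: Fluo-4 NW calcium fluorescence / Evaluation: B-scored fluorescence response ratio / Benchmarks: positive and negative control wells on each plate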
# MrgX1 antagonist: blocks BAM8-22 activation of human MrgX1 receptor; B-score at 10 µM; hit rate 1.3% among 310,000; Q96LB2; MRGX1-HEK293 calcium flux, Fluo-4, BAM8-22 antagonism; active compounds read low;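 active means calcium-response B-score plate-corrected more than 3 library SD below zero, starting fluorescence within 5 deviations, no agonist response on first addition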;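 further: peak minus trough fluorescence over baseline after final BAM8-22 challenge near maximal dose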
# RGS4 act: RGS4 potentiation or activation; HEK293 M3R/inducible RGS4, carbachol calcium flux Fluo4; active compounds read low; B-score at 10 µM; hit rate 0.92% among 310,000;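 active means B-score of the integrated calcium signal more than 4 SD below the library mean, with starting fluorescence not abnormally high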;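 further: negative B-score means reduced calcium response which marks RGS4 activation or potentiation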
#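 System: HEK293 FlpIn-TREx cells, stable M3R, doxycycline-inducible RGS4. Timing: overnight RGS4 induction, 30 min dye load 37 °C, 20 min compound RT. Also added: carbachol, ECmax concentration. Measured by: Fluo4 fluorescence kinetic imaging of calcium. Evaluation: integrated calcium ratio converted to B score.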
# PHOSPHO1 inh: blocks human PHOSPHO1 phosphatase activity. recombinant PHOSPHO1, absorbance phosphatase assay. inhibition, % at 13.3 µM. hit rate 1.1% among 290,000; in the data active means inhibition above about 60%
# Target sequence (Q8TCT1 whole entry, looked up): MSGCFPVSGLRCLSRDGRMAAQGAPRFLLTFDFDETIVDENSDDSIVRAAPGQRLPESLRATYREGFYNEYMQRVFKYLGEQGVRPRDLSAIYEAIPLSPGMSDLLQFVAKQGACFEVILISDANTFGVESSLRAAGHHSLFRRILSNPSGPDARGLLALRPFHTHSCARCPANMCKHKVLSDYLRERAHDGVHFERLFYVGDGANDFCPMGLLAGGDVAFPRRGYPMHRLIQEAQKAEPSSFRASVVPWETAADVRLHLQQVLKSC
# RGS4 inh: inhibitors of human RGS4. P49798. hit rate 0.45% among 310,000. HEK293 M3R/RGS4 inducible, Fluo-4 calcium flux; active compounds read high; triggered by carbachol at its EC20. B-score at 10 µM;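 active means B-score, a plate-corrected calcium signal, over three deviations above library mean, with baseline fluorescence within five deviations of library mean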;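 further: RGS4 expression induced by doxycycline in cells with stable M3 receptor; B-score is computed from the integrated fluorescence ratio over baseline after carbachol; higher B-score means a larger calcium signal and so more RGS4 inhibition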
# RGS4 inh valid: RGS4 inhibitor validation; calcium response, % at 10 µM; hit rate 65% among 1,700; HEK293 M3R/RGS4, carbachol calcium Fluo-4 fluorescence; carbachol added at its EC20; 0 = buffer wells, 100 = carbachol control; shares compounds with RGS4 inh;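 active means duplicate-averaged calcium response above the buffer-only control mean plus 5 SD of those controls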;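 further: integrated fluorescence ratio F max minus min over baseline F0; higher response in RGS4-induced cells means RGS4 inhibition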
# RGS4 uninduced: counter-screen for RGS4 inhibitors: effect in non-induced cells. shares compounds with RGS4 inh. HEK293 M3R non-induced, carbachol calcium Fluo-4; submaximal (EC20) carbachol stimulus; buffer wells 0%, carbachol control wells 100%. activity (percent), % at 10 µM. hit rate 20% among 1,900. AID 493000; call rule not given here;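 further: RGS4 induction absent so cells express M3R without RGS4; higher means more calcium signal and flags a non-specific hit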
# RGS4 inh ctr2: signal in non-induced cells without carbachol, RGS4 inhibitor counter-screen. hit rate 22% among 1,900. shares compounds with RGS4 inh. HEK293 M3R/RGS4 non-induced, Fluo-4 calcium, no carbachol; normalised: buffer wells 0%, carbachol wells 100%. calcium response (agonist-mode artifact), % at 10 µM;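 active means duplicate-averaged calcium rise in uninduced cells above buffer wells' mean plus 5 SD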
# The depositor's hits bear a star; i = inactive; / = no result given.
SMILES,MrgX1 PAM,MrgX1 agonist,MrgX1 antagonist,RGS4 act,PHOSPHO1 inh,RGS4 inh,RGS4 inh valid,RGS4 uninduced,RGS4 inh ctr2
Cc1cccc(C(=O)N2CCCC(N3CCN(c4ccc(F)cc4)CC3)C2)n1 (stereo not drawn),i,i,i,i,27,i,/,/,/
Cc1ccsc1C(=O)NNC(=S)NCC(C)C,i,i,i,i,12,i,/,/,/
CCOC(=O)C1CCN(C(=O)CSc2ccccc2Cl)CC1,i,i,i,i,-68,i,/,/,/
O=C(/C=C/c1ccc(Br)cc1)N1CCN(Cc2ccccc2)CC1,i,i,i,i,/,i,/,/,/
Cc1cc(Br)cc2c1N(C)C(=O)C2(c1ccc(O)cc1)c1ccc(O)cc1,i,i,i,i,/,27*,76%*,43%*,i
COc1ccc2nc(-c3ccco3)c(-c3ccco3)nc2c1,i,i,i,i,40,5.8*,i,i,32%*
Cc1cc(C)c(C(=O)COC(=O)c2cc([N+](=O)[O-])ccc2NCCO)cc1C,i,i,i,i,-14,i,/,/,/
Cc1cccc(OCCC(=O)Nc2ccc(Cl)cc2F)c1,i,i,i,i,14,i,/,/,/
Cc1cc(=O)n2c(n1)SCOC2,i,i,i,i,-28,i,/,/,/
CCSc1nc2ccccc2n1C(=O)/C=C\c1ccc(OC)c(OC)c1,i,i,i,i,26,14*,22%*,76%*,7.5%*
CC1CC(C)CN(CCCn2c(=S)[nH]c3ccccc3c2=O)C1 (stereo not drawn),i,i,i,i,22,13*,92%*,77%*,11%*
CCCn1c(N)c(NCCN2CCOCC2)c(=O)n(CC(=O)NCc2ccccc2)c1=O,i,i,i,i,-10,i,/,/,/
O=C(N/N=C/c1cc([N+](=O)[O-])ccc1N1CCNCC1)c1ccc([N+](=O)[O-])cc1,i,i,i,i,-1,i,/,/,/
CCOC(=O)CSC1=NC(=O)/C(=C\c2ccc(OC(C)=O)cc2)S1,i,i,i,i,48,18*,38%*,i,9.0%*
CC(C)c1nc2cc(C(=O)N3CCNC(=O)C3c3cccc(F)c3)ccc2o1 (stereo not drawn),i,i,i,i,24,i,/,/,/
CC(C)N(CCCNC(=O)Cn1c(=O)c2cccn2c2ccccc21)Cc1ccccc1,i,i,i,i,44,i,i,i,i
Cc1ccn(C(=O)c2ccc(NC(=O)CC(C)C)cc2)n1,i,i,i,i,-30,i,/,/,/
COC(=O)C1CCN(Cc2cc(=O)oc3cc(C)c(Cl)cc23)CC1,i,i,i,i,20,12*,16%*,i,i
Cc1ccc(-c2nc(NCc3cccnc3)c3ccccc3n2)cc1,i,i,i,i,-12,i,i,i,i
Cc1ccc(OCC(=O)Nc2ccc([N+](=O)[O-])cc2)cc1,i,i,i,i,-6,i,/,/,/
Cc1ccsc1/C=N/NC(=O)c1cccc(S(=O)(=O)Nc2ccccc2Cl)c1,i,i,i,i,9,i,/,/,/
Nn1c(SC/C=C/c2ccccc2)nnc1-c1cccnc1,i,i,i,i,-51,i,/,/,/
O=C(Nc1ccc(Cl)cc1)Nc1ccccc1Sc1ncc([N+](=O)[O-])s1,i,i,i,i,-54,i,/,/,/
CN(CCCNC(=O)Cn1c(=O)c2cccn2c2ccccc21)Cc1ccccc1,i,i,i,i,21,23*,i,i,i
COc1cc(C=C2C(=O)c3ccccc3C2=O)ccc1O,i,i,i,i,3,i,/,/,/
SMILES,MrgX1 PAM,MrgX1 agonist,MrgX1 antagonist,RGS4 act,PHOSPHO1 inh,RGS4 inh,RGS4 inh valid,RGS4 uninduced,RGS4 inh ctr2
O=C(CSc1nnc(SCc2ccccc2)s1)N/N=C/c1c[nH]c2ccccc12,/,/,/,i,-3,i,i,i,i
Cc1[nH]nc(-c2ccc(O)cc2O)c1-c1ccc(Cl)cc1,i,i,i,i,33,28*,54%*,i,32%*
CCc1cccc2c(C(=O)CN3C(=O)NC(C)(c4cccc5ccccc45)C3=O)c[nH]c12 (stereo not drawn),i,i,i,i,46,11*,i,i,i
CN(C)CCC(=O)c1cccc(Br)c1,i,i,i,i,25,6.8*,i,i,28%*
CN(CC(=O)Nc1ccc(Cl)c(C(F)(F)F)c1)C(=O)c1ccc(N2CCOCC2)c([N+](=O)[O-])c1,i,i,i,i,/,5.4*,12%*,i,7.5%*
CCOC(=O)c1cccc(NC(=O)c2c(N)n(C)c(=O)[nH]c2=O)c1,i,i,i,i,/,i,/,/,/
COc1cccc(/C=C/C(=O)c2ccc(C)c([N+](=O)[O-])c2)c1,i,32*,i,i,-6,8.9*,i,40%*,i
CNC(=O)C(=O)NCC1CCCN1S(=O)(=O)c1cccs1 (stereo not drawn),i,i,i,i,/,i,/,/,/
CN(C)CC(C)(C)CNS(=O)(=O)c1ccc(Cl)c(Cl)c1,i,i,i,i,37,i,/,/,/
CCOC(=O)c1c(C)[nH]c(C(=O)N/N=C\c2ccccc2O)c1C,i,i,i,i,3,i,/,/,/
O=C(CSc1nnc(SCc2ccccc2Cl)s1)N/N=C/c1c[nH]c2ccccc12,i,i,i,i,1,6.8*,14%*,i,i
Cc1ccccc1C(=O)Nc1nnc(-c2ccco2)s1,i,i,i,i,17,i,/,/,/
Cc1ccccc1C(=O)NCCCNC(=O)c1ccccc1C,i,i,i,i,/,i,/,/,/
